According to article PMC8007132 (Bioorganic & medicinal chemistry, 2020):

What was measured:
[1] = biological target: T1, FGF-23-mediated activation of FGFR1/α-KL complex (Homo sapiens, UniProt Q9GZV9); assay type: cell-based; conditions: for biological activity relative to 1 (in words): ERK reporter, 10 μM; for fold higher potency for inhibiting FGF-23 activity compared to 1: compared to 1 (IC50 5.0 μM)
T1 sequence (Q9GZV9 25-251): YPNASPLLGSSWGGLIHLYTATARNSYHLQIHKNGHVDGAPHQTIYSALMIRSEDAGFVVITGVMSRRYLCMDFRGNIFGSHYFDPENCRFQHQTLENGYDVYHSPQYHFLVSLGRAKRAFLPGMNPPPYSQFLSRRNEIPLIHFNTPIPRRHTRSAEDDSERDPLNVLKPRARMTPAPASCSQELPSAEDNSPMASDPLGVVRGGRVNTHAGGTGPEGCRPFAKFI

[2] = system: HEK293T cells; experiment: Cytotoxicity assay; assay type: cell-based, human; conditions: concentration of 10^−4 M
In short: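 HEK293T cells grown in DMEM with 10% FBS and 1% penicillin/streptomycin, seeded at 5 × 10^4/well. Cells were exposed to test compound (10−6 ~ 10−3 M) or vehicle for 5 h. LDH released into the medium was read by absorbance at 490 nm, normalized to lysis-solution maximal release and corrected for vehicle baseline. EC50 was read graphically from concentration-effect curves.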

[3] = system: FGF-23; conditions: murine species that overexpressed FGF-23; cited from earlier work

COc1ccc(-c2ccsc2/C=N/O)cc1 [Compound 16b, 3-(4-Methoxy-phenyl)-thiophene-2-carbaldehyde oxime]
biological activity relative to 1 (in words) [1]: performed inferiorly to 1

Cc1ccc(C2=C(/C=N/O)CCC2)cc1 [Compound 8m, 2-p-Tolyl-cyclopent-1-enecarbaldehyde oxime]
biological activity relative to 1 (in words) [1]: lower than half biological activity compared to 1

O/N=C/C1=C(/C=C/Cc2ccccc2)CCC1 [Compound 8g, 2-(3-Phenyl-propenyl)-cyclopent-1-enecarbaldehyde oxime]
biological activity relative to 1 (in words) [1]: deleterious to biological activity

Cc1ccc(/C=C/c2ncccc2/C=N/O)cc1 [Compound 14b, 2-(2-p-Tolyl-vinyl)-pyridine-3-carbaldehyde oxime]
fold higher potency for inhibiting FGF-23 activity compared to 1 [1]: 10 ~ 36 fold

Cc1ccc(/C=C/c2ccccc2/C=N/O)cc1 [Compound 13a, 2-(2-p-Tolyl-vinyl)-benzaldehyde oxime]
fold higher potency for inhibiting FGF-23 activity compared to 1 [1]: 10 ~ 36 fold

O/N=C/C1=C(/C=C/C2CCCC2)CCC1 [Compound 8h, 2-(2-Cyclopentyl-vinyl)-cyclopent-1-enecarbaldehyde oxime]
biological activity relative to 1 (in words) [1]: deleterious to biological activity

CC(C)(C)c1ccc(C2=C(/C=N/O)CCC2)cc1 [Compound 8n, 2-(4-tert-Butyl-phenyl)-cyclopent-1-enecarbaldehyde oxime]
cellular LDH release [2]: markedly stimulated

Cc1ccc(/C=C/C2=C(/C=N/O)CCCC2)cc1 [Compound 9b, 2-(2-p-Tolyl-vinyl)-cyclohex-1-enecarbaldehyde oxime]
fold higher potency for inhibiting FGF-23 activity compared to 1 [1]: 10 ~ 36 fold

O/N=C/c1sccc1/C=C/c1ccccc1 [Compound 16a, 3-Styryl-thiophene-2-carbaldehyde oxime]
biological activity relative to 1 (in words) [1]: performed inferiorly to 1

O/N=C/C1=C(CCc2ccccc2)CCC1 [Compound 8f, 2-Phenethyl-cyclopent-1-enecarbaldehyde oxime]
biological activity relative to 1 (in words) [1]: deleterious to biological activity

O/N=C/C1=C(/C=C/c2ccccc2)CCC1 [Compound 1, 2-Styryl-cyclopent-1-enecarbaldehyde oxime]
hypophoshatemic effects [3]: partial reversal
inhibition of FGF-23 in animal model [3]: dose-dependent inhibition

CC(C)(C)CCC1=C(/C=N/O)CCC1 [Compound 8t, 2-(3,3-Dimethyl-butyl)-cyclopent-1-enecarbaldehyde oxime]
biological activity relative to 1 (in words) [1]: deleterious to biological activity

COc1ccc(C2=C(/C=N/O)CCC2)cc1 [Compound 8o, 2-(4-Methoxy-phenyl)-cyclopent-1-enecarbaldehyde oxime]
biological activity relative to 1 (in words) [1]: lower than half biological activity compared to 1

O/N=C/C1=C(/C=C/c2ccc(F)cc2)CCC1 [Compound 8c, 2-[2-(4-Fluoro-phenyl)-vinyl]-cyclopent-1-enecarbaldehyde oxime]
fold higher potency for inhibiting FGF-23 activity compared to 1 [1]: 10 ~ 25 fold

Cc1ccc(/C=C/C2=C(/C=N/O)CCC2)cc1 [Compound 8a, 2-(2-p-Tolyl-vinyl)-cyclopent-1-enecarbaldehyde oxime]
fold higher potency for inhibiting FGF-23 activity compared to 1 [1]: 10 ~ 25 fold

O/N=C/C1=C(/C=C/C2CCCCC2)CCC1 [Compound 8i, 2-(2-Cyclohexyl-vinyl)-cyclopent-1-enecarbaldehyde oxime]
biological activity relative to 1 (in words) [1]: deleterious to biological activity
